Results taken from paper PMC5966020 (Journal of medicinal chemistry, 2018).
Read-outs that look alike come from different tables or passages of the source.

Tests used:
[1] = target: T1, human recombinant MAGL (hMAGL) (Homo sapiens, UniProt Q99685); assay: human recombinant MAGL inhibition enzyme assay; format: biochemical
T1 sequence (Q99685 1-303): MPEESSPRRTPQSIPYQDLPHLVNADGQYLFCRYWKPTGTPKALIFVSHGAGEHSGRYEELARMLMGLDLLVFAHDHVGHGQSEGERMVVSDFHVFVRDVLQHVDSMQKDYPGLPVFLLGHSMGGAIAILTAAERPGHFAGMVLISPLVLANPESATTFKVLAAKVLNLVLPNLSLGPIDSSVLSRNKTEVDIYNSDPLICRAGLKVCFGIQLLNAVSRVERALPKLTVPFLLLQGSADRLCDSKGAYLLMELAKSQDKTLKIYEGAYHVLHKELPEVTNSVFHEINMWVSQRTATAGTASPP
In short: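 Commercial MAGL inhibitor screening kit with human recombinant enzyme, run per the manufacturer's instructions. JZL195 was the positive control. IC50 from dose-response curve fitting, averaged over 3–5 runs.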

[2] = LogP by shake flask method; format: physicochemical; conditions: n-octanol/water
In short: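 n-Octanol/water liquid-liquid partition ('shake flask'), following the OECD 107 guideline. Compound quantified in each phase by LC-MS; n = 3.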

rat brain MAGL [3] = target: T2, rat brain MAGL (Rattus norvegicus, UniProt Q8R431); assay: [3H]2-OG hydrolysis assay; format: biochemical; conditions: for IC50: IC50, inhibition of [3H]2-OG hydrolysis, 0.5 μM [3H]2-OG; for pIC50 in [3H]2-OG assay: positive control
T2 sequence (Q8R431 1-303): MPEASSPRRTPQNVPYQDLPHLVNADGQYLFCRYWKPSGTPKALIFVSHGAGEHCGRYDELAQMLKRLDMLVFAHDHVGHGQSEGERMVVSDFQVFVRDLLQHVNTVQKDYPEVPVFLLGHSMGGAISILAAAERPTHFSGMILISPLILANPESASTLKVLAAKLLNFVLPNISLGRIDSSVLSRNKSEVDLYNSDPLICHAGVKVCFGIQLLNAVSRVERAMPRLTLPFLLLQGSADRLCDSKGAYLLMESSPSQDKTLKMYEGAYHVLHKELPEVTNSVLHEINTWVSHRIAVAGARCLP
In short: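 Rat brain preparation, test compound and buffer (10 mM Tris-HCl, 1 mM EDTA, pH 7.4) were preincubated 0–60 min. [3H]2-OG diluted with unlabelled 2-OG was then added to 0.5 μM final, with 0.125% w/v fatty acid-free BSA. Kinetics: no preincubation, 2 min incubation. Reversibility: 60 min preincubation, then 20-fold dilution. JZL184 was the positive control. Means of 3–4 runs.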

FAAH = target: T3, FAAH (Rattus norvegicus, UniProt P97612); assay: [3H]AEA hydrolysis assay; format: biochemical
T3 sequence (P97612 1-579): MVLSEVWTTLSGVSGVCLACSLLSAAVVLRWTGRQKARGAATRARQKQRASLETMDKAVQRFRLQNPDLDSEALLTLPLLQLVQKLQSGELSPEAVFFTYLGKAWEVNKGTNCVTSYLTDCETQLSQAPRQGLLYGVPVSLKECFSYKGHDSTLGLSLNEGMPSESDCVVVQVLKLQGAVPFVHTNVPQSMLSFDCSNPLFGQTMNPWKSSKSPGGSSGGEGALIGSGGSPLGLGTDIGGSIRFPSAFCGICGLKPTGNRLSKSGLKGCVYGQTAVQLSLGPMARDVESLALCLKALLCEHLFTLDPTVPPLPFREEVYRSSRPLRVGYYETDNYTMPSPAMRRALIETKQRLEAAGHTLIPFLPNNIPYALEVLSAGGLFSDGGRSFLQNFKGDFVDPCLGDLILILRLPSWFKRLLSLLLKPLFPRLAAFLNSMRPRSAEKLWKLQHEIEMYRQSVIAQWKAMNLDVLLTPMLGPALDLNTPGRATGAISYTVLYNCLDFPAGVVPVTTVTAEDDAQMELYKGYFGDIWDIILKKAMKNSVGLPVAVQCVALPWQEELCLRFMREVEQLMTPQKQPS

CB1 = CB1 (Homo sapiens, UniProt P21554); assay: CB1 receptor agonist and antagonist assays; format: cell-based; conditions: up to 30 μM concentration
In short: (§1)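 Run by the NIMH Psychoactive Drug Screening Program to its published protocols, in agonist and antagonist formats. CP55940 was the agonist control at both receptors. Rimonabant was the CB1 antagonist control and SR144528 the CB2 antagonist control. Dose-response curves were generated, averaged over 3–5 runs.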

CB2 = CB2 (Homo sapiens, UniProt P34972); assay: CB2 receptor agonist and antagonist assays; format: cell-based; conditions: up to 30 μM concentration
In short: as §1

ABHD6 = target: T4, ABHD6 (Mus musculus, UniProt Q8R2Y0); assay: activity based protein profiling; format: biochemical; conditions: up to 10 μM concentration
T4 sequence (Q8R2Y0 1-336): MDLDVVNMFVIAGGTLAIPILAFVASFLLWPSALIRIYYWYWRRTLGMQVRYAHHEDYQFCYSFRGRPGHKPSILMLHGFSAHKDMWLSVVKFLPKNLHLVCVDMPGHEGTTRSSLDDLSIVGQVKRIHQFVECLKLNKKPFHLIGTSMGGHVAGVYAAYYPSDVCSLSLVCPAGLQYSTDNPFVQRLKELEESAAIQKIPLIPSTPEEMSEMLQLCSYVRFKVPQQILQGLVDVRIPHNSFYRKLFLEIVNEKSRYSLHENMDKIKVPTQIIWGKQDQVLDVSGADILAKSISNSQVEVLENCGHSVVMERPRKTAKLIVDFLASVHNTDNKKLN
In short: (§2)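 Mouse brain membrane proteome (1 mg/mL) preincubated with DMSO or test compound (1 and 10 μM) for 30 min at 37 °C. FP-rhodamine (1 μM final) was then added for 1–180 min at room temperature. Samples were separated by SDS-PAGE and read by in-gel fluorescence. Band intensity is given relative to DMSO (100%). MJN110 was the positive control; 3 runs.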

ABHD12 = target: T5, ABHD12 (Mus musculus, UniProt Q99LR1); assay: activity based protein profiling; format: biochemical; conditions: up to 10 μM concentration
T5 sequence (Q99LR1 1-398): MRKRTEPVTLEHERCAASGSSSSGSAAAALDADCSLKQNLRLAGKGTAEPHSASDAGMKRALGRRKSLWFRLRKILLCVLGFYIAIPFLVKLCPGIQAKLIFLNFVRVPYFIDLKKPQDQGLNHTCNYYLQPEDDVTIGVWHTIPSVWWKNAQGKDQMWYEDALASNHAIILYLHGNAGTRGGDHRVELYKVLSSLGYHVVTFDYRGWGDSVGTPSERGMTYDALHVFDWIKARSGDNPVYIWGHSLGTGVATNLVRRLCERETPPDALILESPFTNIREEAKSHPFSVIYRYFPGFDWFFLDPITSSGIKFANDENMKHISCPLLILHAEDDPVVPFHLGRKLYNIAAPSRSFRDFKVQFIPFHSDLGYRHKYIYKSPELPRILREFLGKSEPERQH
In short: as §2

brain = assay: PET brain uptake of 19; conditions: in vivo
rat brain MAGL [4] = target: T2, rat brain MAGL; conditions: read-out: IC50, inhibition of [3H]2-OG hydrolysis, cited from earlier work

Chain of CB2 (P34972 whole entry, species assumed): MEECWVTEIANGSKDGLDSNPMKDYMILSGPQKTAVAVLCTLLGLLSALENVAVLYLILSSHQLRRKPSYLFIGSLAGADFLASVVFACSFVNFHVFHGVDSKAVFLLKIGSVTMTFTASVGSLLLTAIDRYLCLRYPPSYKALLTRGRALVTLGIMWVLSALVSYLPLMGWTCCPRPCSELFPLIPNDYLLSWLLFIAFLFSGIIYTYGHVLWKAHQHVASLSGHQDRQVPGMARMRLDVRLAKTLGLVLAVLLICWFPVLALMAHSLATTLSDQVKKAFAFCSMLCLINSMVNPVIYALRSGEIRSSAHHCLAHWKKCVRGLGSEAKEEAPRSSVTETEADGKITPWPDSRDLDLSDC
Chain of CB1 (P21554 whole entry, species assumed): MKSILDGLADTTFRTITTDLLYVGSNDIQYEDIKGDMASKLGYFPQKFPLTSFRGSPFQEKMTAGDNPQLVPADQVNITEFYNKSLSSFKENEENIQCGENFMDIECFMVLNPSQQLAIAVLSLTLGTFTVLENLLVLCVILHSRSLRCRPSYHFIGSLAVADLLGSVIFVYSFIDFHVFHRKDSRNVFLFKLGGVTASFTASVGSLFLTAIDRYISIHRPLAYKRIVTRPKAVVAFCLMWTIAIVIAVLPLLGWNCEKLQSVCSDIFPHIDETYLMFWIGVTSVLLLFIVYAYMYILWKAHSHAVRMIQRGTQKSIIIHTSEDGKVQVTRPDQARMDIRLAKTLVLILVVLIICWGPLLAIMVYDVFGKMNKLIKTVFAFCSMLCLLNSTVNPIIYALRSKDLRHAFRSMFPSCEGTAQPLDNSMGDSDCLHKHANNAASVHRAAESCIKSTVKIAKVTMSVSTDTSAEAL

## O=C(OC(C(F)(F)F)C(F)(F)F)N1CC(c2nc(-c3ccc(F)cc3)no2)C1 [Compound 8, 1,1,1,3,3,3-hexafluoropropan-2-yl 3-(3-(4-fluorophenyl)-1,2,4-oxadiazol-5-yl)azetidine-1-carboxylate]
[1]
  IC50: 13.4 nM
[2]
  logP: 1.45 ± 0.01

## O=C(OC(C(F)(F)F)C(F)(F)F)N1CC(c2nc(-c3cccc(F)c3)no2)C1 [Compound 9, 1,1,1,3,3,3-hexafluoropropan-2-yl 3-(3-(3-fluorophenyl)-1,2,4-oxadiazol-5-yl)azetidine-1-carboxylate]
[2]
  logP: 1.42 ± 0.11

## COc1ccc(-c2noc(C3CN(C(=O)OC(C(F)(F)F)C(F)(F)F)C3)n2)cc1 [Compound 10, 1,1,1,3,3,3-hexafluoropropan-2-yl 3-(3-(4-methoxyphenyl)-1,2,4-oxadiazol-5-yl)azetidine-1-carboxylate]
Rat brain MAGL [3]
  Ki: 1.03 nM
Rat brain MAGL [3]; 0.2, 0.6 and 1 nM inhibitor
  time-dependency of inhibition: time-dependent inhibition
Rat brain MAGL [3]; 60 min of pre-incubation
  IC50: 0.68 nM
Rat brain MAGL [3]; without pre-incubation
  IC50: 3.9 nM
Rat brain MAGL [3]; dilution experiments and ABPP time course
  binding mechanism: irreversible binding mechanism
[1]
  IC50: 12.7 nM
FAAH
  selectivity towards MAGL over FAAH: 30–50 fold
CB1
  interaction with CB1: No significant interactions
CB2
  interaction with CB2: No significant interactions
ABHD6
  interaction with ABHD6: No significant interactions
ABHD12
  interaction with ABHD12: No significant interactions
[2]
  logP: 1.23 ± 0.1

## COc1cccc(-c2noc(C3CN(C(=O)OC(C(F)(F)F)C(F)(F)F)C3)n2)c1 [Compound 11, 1,1,1,3,3,3-hexafluoropropan-2-yl 3-(3-(3-methoxyphenyl)-1,2,4-oxadiazol-5-yl)azetidine-1-carboxylate]
[2]
  logP: 1.17 ± 0.14

## O=C(OC(C(F)(F)F)C(F)(F)F)N1CC(c2nc(-c3ccc(F)cc3)no2)C1 [Compound 19, ^11C-carbonyl labeled 1,1,1,3,3,3-hexafluoropropan-2-yl 3-(3-(4-fluorophenyl)-1,2,4-oxadiazol-5-yl)azetidine-1-carboxylate]
brain
  peak SUV in brain: ca. 1.4 SUV

## O=C(Oc1ccc([N+](=O)[O-])cc1)N1CCC(C(O)(c2ccc3c(c2)OCO3)c2ccc3c(c2)OCO3)CC1 [JZL184]
Rat brain MAGL [3]; 60 min preincubation
  pIC50 in [3H]2-OG assay: 8.24±0.02
Rat brain MAGL [3]; without preincubation
  pIC50 in [3H]2-OG assay: 6.46±0.04
Rat brain MAGL [4]; preincubation 0 min
  IC50: 350 nM
Rat brain MAGL [4]; preincubation 30 min
  IC50: 12 nM
Rat brain MAGL [4]; preincubation 60 min
  IC50: 5.8 nM

## O=C(Oc1ccc([N+](=O)[O-])cc1)N1CCN(Cc2cccc(Oc3ccccc3)c2)CC1 [JZL195, reference compound]
[1]; 4.4 μM, positive control
  block of human recombinant MAGL hydrolysis: completely blocked
